# Columns and labels:
# Adenosine kinase [1] = target: T1, Adenosine kinase (Homo sapiens, UniProt P55263); test: Drug level assessed as human ADK-mediated compound formation treated with adenosine at 50 uM after 30 mins by HPLC analysis; format: ADME; settings: 0.5 h
# Adenosine kinase [2] = target: T1, Adenosine kinase; test: Drug level in human BJ cells assessed as ADK-mediated compound formation treated with 4-Methylsulfanyl-8-(beta-D-ribofuranosyl)-8H-thieno[3',2':4,5]-pyrrolo[2,3-d]pyrimidine at 1 umol/L after 3 hrs by UPLC-MS/MS analysis; format: ADME, cell-based
# HepG2 = test: Cytotoxicity against human HepG2 cells assessed as reduction in cell viability after 72 hrs by XTT assay; format: functional, cell-based; settings: HepG2, 72 h
# Method in brief: (§1)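 Cells were incubated with compound for 3 days. Viability was then measured with the XTT tetrazolium assay.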
# Adenosine kinase [3] = target: T1, Adenosine kinase; test: Drug metabolism in human HCT116 cells assessed as ADK-mediated 4-Methylsulfanyl-8-(beta-D-ribofuranosyl)-8H-thieno[3,2:4,5]-pyrrolo[2,3-d]pyrimidine-5-O-monophosphate Sodium Salt formation per 5 x10^5 cells at 1 umol/L after 3 hrs by UPLC-MS/MS analysis; format: ADME, cell-based; settings: 1 µM
# HeLa S3 = test: Cytotoxicity against human HeLaS3 cells assessed as reduction in cell viability after 72 hrs by XTT assay; format: functional, cell-based; settings: HeLa S3, 72 h; method in brief: as §1
# BJ = test: Cytotoxicity against human BJ cells assessed as cell growth inhibition after 72 hrs by MTS assay; format: cell-based
# Method in brief: (§2)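 Cells were exposed to compound for 3 days, then stained with MTS as a quantitative metabolic read-out. IC50 is the concentration that inhibits cell growth by 50%.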
# MRC5 = test: Cytotoxicity against human MRC5 cells assessed as cell growth inhibition after 72 hrs by MTS assay; format: cell-based; settings: MRC5, 72 h; method in brief: as §2
# Adenosine kinase [4] = target: T1, Adenosine kinase; test: Drug level in human HCT116 cells assessed as ADK-mediated compound formation treated with 4-Methylsulfanyl-8-(beta-D-ribofuranosyl)-8H-thieno[3',2':4,5]-pyrrolo[2,3-d]pyrimidine at 1 umol/L after 3 hrs by UPLC-MS/MS analysis; format: ADME, cell-based
# Adenosine kinase [5] = target: T1, Adenosine kinase; test: Drug level in human BJ cells assessed as ADK-mediated compound formation treated with 4-Methylsulfanyl-8-(beta-D-ribofuranosyl)-8H-thieno[3',2':4,5]-pyrrolo[2,3-d]pyrimidine at 1 umol/L after 1 hr by UPLC-MS/MS analysis; format: ADME, cell-based
# U2OS = test: Cytotoxicity against human U2OS cells assessed as cell growth inhibition after 72 hrs by MTS assay; format: functional, cell-based
# Adenosine kinase [6] = target: T1, Adenosine kinase; test: Drug metabolism in human HCT116 cells assessed as ADK-mediated 4-Methylsulfanyl-8-(beta-D-ribofuranosyl)-8H-thieno[3,2:4,5]-pyrrolo[2,3-d]pyrimidine-5-O-monophosphate Sodium Salt formation per 5 x10^5 cells at 1 umol/L after 1 hr by UPLC-MS/MS analysis; format: ADME, cell-based; settings: 1 µM
# Adenosine kinase [7] = target: T1, Adenosine kinase; test: Drug metabolism in human HCT116 cells assessed as ADK-mediated 4-Methylsulfanyl-8-(beta-D-ribofuranosyl)-8H-thieno[3,2:4,5]-pyrrolo[2,3-d]pyrimidine-5-O-monophosphate Sodium Salt formation per 5 x10^5 cells at 10 umol/L after 1 hr by UPLC-MS/MS analysis; format: ADME, cell-based; settings: 10 µM
# HCT-116 [8] = test: Cytotoxicity against human HCT116 cells assessed as cell growth inhibition after 72 hrs by MTS assay; format: functional, cell-based; settings: HCT-116, 72 h; method in brief: as §2
# Adenosine kinase [9] = target: T1, Adenosine kinase; test: Drug level in human HCT116 cells assessed as ADK-mediated compound formation treated with 4-Methylsulfanyl-8-(beta-D-ribofuranosyl)-8H-thieno[3',2':4,5]-pyrrolo[2,3-d]pyrimidine at 10 umol/L after 1 hr by UPLC-MS/MS analysis; format: ADME, cell-based
# K562 = test: Cytotoxicity against human K562 cells assessed as cell growth inhibition after 72 hrs by MTS assay; format: functional, cell-based; settings: K562, 72 h; method in brief: as §2
# [10] = Cytotoxicity against human K562-TAX cells assessed as cell growth inhibition after 72 hrs by MTS assay; format: functional, cell-based; method in brief: as §2
# [11] = Cytotoxicity against mrp-1/mdr-1 overexpressing human CEM-DNR-bulk cells assessed as cell growth inhibition after 72 hrs by MTS assay; format: functional, cell-based
# Method in brief: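 Cells were exposed to compound for 3 days, then stained with MTS as a quantitative metabolic read-out.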
# Adenosine kinase [12] = target: T1, Adenosine kinase; test: Drug metabolism in human BJ cells assessed as ADK-mediated 4-Methylsulfanyl-8-(beta-D-ribofuranosyl)-8H-thieno[3,2:4,5]-pyrrolo[2,3-d]pyrimidine-5-O-monophosphate Sodium Salt formation per 5 x10^5 cells at 1 umol/L after 1 hr by UPLC-MS/MS analysis; format: ADME, cell-based; settings: 1 µM
# Adenosine kinase [13] = target: T1, Adenosine kinase; test: Drug metabolism in human BJ cells assessed as ADK-mediated 4-Methylsulfanyl-8-(beta-D-ribofuranosyl)-8H-thieno[3,2:4,5]-pyrrolo[2,3-d]pyrimidine-5-O-monophosphate Sodium Salt formation per 5 x10^5 cells at 10 umol/L after 1 hr by UPLC-MS/MS analysis; format: ADME, cell-based; settings: 10 µM
# HCT-116 [14] = test: Cytotoxicity against p53 deficient human HCT116 cells assessed as cell growth inhibition after 72 hrs by MTS assay; format: functional, cell-based; settings: HCT-116, 72 h; method in brief: as §2
# Adenosine kinase [15] = target: T1, Adenosine kinase; test: Drug level in human BJ cells assessed as ADK-mediated compound formation treated with 4-Methylsulfanyl-8-(beta-D-ribofuranosyl)-8H-thieno[3',2':4,5]-pyrrolo[2,3-d]pyrimidine at 10 umol/L after 3 hrs by UPLC-MS/MS analysis; format: ADME, cell-based
# CCRF-CEM = test: Cytotoxicity against human CCRF-CEM cells assessed as cell growth inhibition after 72 hrs by MTS assay
# Adenosine kinase [16] = target: T1, Adenosine kinase; test: Drug level in human HCT116 cells assessed as ADK-mediated compound formation treated with 4-Methylsulfanyl-8-(beta-D-ribofuranosyl)-8H-thieno[3',2':4,5]-pyrrolo[2,3-d]pyrimidine at 10 umol/L after 3 hrs by UPLC-MS/MS analysis; format: ADME, cell-based
# Adenosine kinase [17] = target: T1, Adenosine kinase; test: Drug metabolism in human HCT116 cells assessed as ADK-mediated 4-Methylsulfanyl-8-(beta-D-ribofuranosyl)-8H-thieno[3,2:4,5]-pyrrolo[2,3-d]pyrimidine-5-O-monophosphate Sodium Salt formation per 5 x10^5 cells at 10 umol/L after 3 hrs by UPLC-MS/MS analysis; format: ADME, cell-based; settings: 10 µM
# HL-60 = test: Cytotoxicity against human HL60 cells assessed as reduction in cell viability after 72 hrs by XTT assay; format: functional, cell-based; settings: HL-60, 72 h; method in brief: as §1
# Adenosine kinase [18] = target: T1, Adenosine kinase; test: Drug level assessed as human ADK-mediated compound formation treated with 4-Methylsulfanyl-8-(beta-D-ribofuranosyl)-8H-thieno[3',2':4,5]-pyrrolo[2,3-d]pyrimidine at 50 uM after 30 mins by HPLC analysis; format: ADME; settings: 0.5 h
# Adenosine kinase [19] = target: T1, Adenosine kinase; test: Drug level in human HCT116 cells assessed as ADK-mediated compound formation treated with 4-Methylsulfanyl-8-(beta-D-ribofuranosyl)-8H-thieno[3',2':4,5]-pyrrolo[2,3-d]pyrimidine at 1 umol/L after 1 hr by UPLC-MS/MS analysis; format: ADME, cell-based
# Adenosine kinase [20] = target: T1, Adenosine kinase; test: Drug level in human BJ cells assessed as ADK-mediated compound formation treated with 4-Methylsulfanyl-8-(beta-D-ribofuranosyl)-8H-thieno[3',2':4,5]-pyrrolo[2,3-d]pyrimidine at 10 umol/L after 1 hr by UPLC-MS/MS analysis; format: ADME, cell-based
# Adenosine kinase [21] = target: T1, Adenosine kinase; test: Drug metabolism in human BJ cells assessed as ADK-mediated 4-Methylsulfanyl-8-(beta-D-ribofuranosyl)-8H-thieno[3,2:4,5]-pyrrolo[2,3-d]pyrimidine-5-O-monophosphate Sodium Salt formation per 5 x10^5 cells at 1 umol/L after 3 hrs by UPLC-MS/MS analysis; format: ADME, cell-based; settings: 1 µM
# A549 = test: Cytotoxicity against human A549 cells assessed as cell growth inhibition after 72 hrs by MTS assay; format: functional, cell-based; settings: A549, 72 h; method in brief: as §2
# Adenosine kinase [22] = target: T1, Adenosine kinase; test: Drug metabolism in human BJ cells assessed as ADK-mediated 4-Methylsulfanyl-8-(beta-D-ribofuranosyl)-8H-thieno[3,2:4,5]-pyrrolo[2,3-d]pyrimidine-5-O-monophosphate Sodium Salt formation per 5 x10^5 cells at 10 umol/L after 3 hrs by UPLC-MS/MS analysis; format: ADME, cell-based; settings: 10 µM
# T1 sequence (P55263 whole entry): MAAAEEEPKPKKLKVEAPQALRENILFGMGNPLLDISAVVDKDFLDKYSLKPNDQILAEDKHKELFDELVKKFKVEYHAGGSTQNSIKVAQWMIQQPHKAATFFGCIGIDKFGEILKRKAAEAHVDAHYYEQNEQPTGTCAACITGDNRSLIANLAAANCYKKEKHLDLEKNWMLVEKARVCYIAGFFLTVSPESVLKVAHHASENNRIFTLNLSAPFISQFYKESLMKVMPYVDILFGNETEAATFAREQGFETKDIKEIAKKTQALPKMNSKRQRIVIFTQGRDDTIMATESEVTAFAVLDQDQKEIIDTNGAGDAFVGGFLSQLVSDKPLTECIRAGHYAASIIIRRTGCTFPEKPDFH
compound,measurement,setting,value
Nc1ncnc2c1ncn2[C@@H]1O[C@H](COP(=O)(O)O)[C@@H](O)[C@H]1O [ADENOSINE PHOSPHATE],Drug metabolism,Adenosine kinase [1],Metabolite_Detected
CSc1ncnc2c1c1ccsc1n2[C@@H]1O[C@H](COP(=O)([O-])O)[C@@H](O)[C@H]1O.[Na+],Drug metabolism,Adenosine kinase [2],Metabolite_Detected
same,IC50,HepG2,770 nM
same,Drug metabolism,Adenosine kinase [3],75.6 pmol
same,IC50,HeLa S3,2190 nM
same,IC50,BJ,730 nM
same,IC50,MRC5,> 50000 nM
same,Drug metabolism,Adenosine kinase [4],Metabolite_Detected
same,Drug metabolism,Adenosine kinase [5],Metabolite_Detected
same,IC50,U2OS,2590 nM
same,Drug metabolism,Adenosine kinase [6],76.2 pmol
same,Drug metabolism,Adenosine kinase [7],98.5 pmol
same,IC50,HCT-116 [8],250 nM
same,Drug metabolism,Adenosine kinase [9],Metabolite_Detected
same,IC50,K562,1320 nM
same,IC50,[10],> 50000 nM
same,IC50,[11],> 50000 nM
same,Drug metabolism,Adenosine kinase [12],13.8 pmol
same,Drug metabolism,Adenosine kinase [13],6694.3 pmol
same,IC50,HCT-116 [14],260 nM
same,Drug metabolism,Adenosine kinase [15],Metabolite_Detected
same,IC50,CCRF-CEM,190 nM
same,Drug metabolism,Adenosine kinase [16],Metabolite_Detected
same,Drug metabolism,Adenosine kinase [17],144.3 pmol
same,IC50,HL-60,770 nM
same,Drug metabolism,Adenosine kinase [18],Metabolite_Detected
same,Drug metabolism,Adenosine kinase [19],Metabolite_Detected
same,Drug metabolism,Adenosine kinase [20],Metabolite_Detected
same,Drug metabolism,Adenosine kinase [21],4933.3 pmol
same,IC50,A549,> 50000 nM
same,Drug metabolism,Adenosine kinase [22],6862.8 pmol

# Source: ChEMBL document CHEMBL4007430, “Synthesis and Cytostatic and Antiviral Profiling of Thieno-Fused 7-Deazapurine Ribonucleosides” (J Med Chem, 2017)
